In ChEMBL document CHEMBL4354843, “Structure-Based Design of a Potent and Selective Covalent Inhibitor for SRC Kinase That Targets a P-Loop Cysteine” (J Med Chem, 2020):

Columns and labels:
[1] = biological target: Phosphatidylinositol 4-phosphate 5-kinase type-1 gamma (Homo sapiens) (UniProt O60331); assay: Binding affinity to wild-type human partial length PIP5K1C (M1 to T668 residues) expressed in mammalian expression system assessed as residual binding level at 1 uM by Kinomescan method relative to control
[2] = biological target: Mitogen-activated protein kinase kinase kinase 11 (Homo sapiens) (UniProt Q16584); assay: Binding affinity to wild-type human partial length MLK3 (I77 to W399 residues) expressed in bacterial expression system assessed as residual binding level at 1 uM by Kinomescan method relative to control
[3] = biological target: Serine/threonine-protein kinase Nek7 (Homo sapiens) (UniProt Q8TDX7); assay: Binding affinity to wild-type human full length NEK7 (M1 to S302 residues) expressed in bacterial expression system assessed as residual binding level at 1 uM by Kinomescan method relative to control
How it was run: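 Active-site-directed competition binding panel (KinomeScan) covering 468 kinases. Test agent was screened at 1 μM. The read-out is the remaining kinase signal expressed relative to a DMSO control. Scores above 35%, taken as weak binding, were not reported.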

[4] = biological target: Serine/threonine-protein kinase TAO3 (Homo sapiens) (UniProt Q9H2K8); assay: Binding affinity to wild-type human partial length TAOK3 (M1 to T316 residues) expressed in mammalian expression system assessed as residual binding level at 1 uM by Kinomescan method relative to control
[5] = biological target: Insulin receptor-related protein (Homo sapiens) (UniProt P14616); assay: Binding affinity to wild-type human partial length INSRR (R950 to E1278 residues) expressed in bacterial expression system assessed as residual binding level at 1 uM by Kinomescan method relative to control
[6] = biological target: Uncharacterized serine/threonine-protein kinase SBK3 (Homo sapiens) (UniProt P0C264); assay: Binding affinity to wild-type human partial length SgK110 (L22 to R329 residues) expressed in bacterial expression system assessed as residual binding level at 1 uM by Kinomescan method relative to control
How it was run: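 Active site-directed competition binding panel (KinomeScan, 468 kinases). Test compound at 1 μM. Read-out is kinase binding remaining versus DMSO control, expressed as percent of control. Scores above 35% are treated as weak binding.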

[7] = biological target: Fibroblast growth factor receptor 1 (Homo sapiens, UniProt P11362); assay: Binding affinity to wild-type human partial length FGFR1 (P357 to V669 residues) expressed in bacterial expression system assessed as residual binding level at 1 uM by Kinomescan method relative to control
MDA-MB-231 = assay: Antiproliferative activity against human MDA-MB-231 cells assessed as reduction in cell viability incubated for 72 hrs by cell-titer glo assay; settings: MDA-MB-231, 72 h
[8] = system: Phosphatidylinositol 4,5-bisphosphate 3-kinase catalytic subunit alpha isoform (Homo sapiens), P42336 [I800L]; assay: Binding affinity to human partial length PIK3CA I800L mutant (R108 to N1068 residues) expressed in mammalian expression system assessed as residual binding level at 1 uM by Kinomescan method relative to control
How it was run: (§1)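 KinomeScan active site-directed competition binding panel (468 kinases), compound tested at 1 μM. Result expressed as remaining kinase signal versus DMSO control (percent of control).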

[9] = biological target: Discoidin domain-containing receptor 2 (Homo sapiens) (UniProt Q16832); assay: Binding affinity to wild-type human partial length DDR2 (V555 to E855 residues) expressed in mammalian expression system assessed as residual binding level at 1 uM by Kinomescan method relative to control
How it was run: (§2)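 Active-site-directed competition binding panel of 468 kinases (KinomeScan), compound at 1 μM. The read-out is kinase remaining bound, given as a percentage of the DMSO control. […]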

[10] = system: Epidermal growth factor receptor (Homo sapiens), P00533 [L858R]; assay: Binding affinity to human partial length EGFR L858R mutant (R669 to V1011 residues) expressed in bacterial expression system assessed as residual binding level at 1 uM by Kinomescan method relative to control; how it was run: as §1
[11] = biological target: Mitogen-activated protein kinase 12 (Homo sapiens) (UniProt P53778); assay: Binding affinity to wild-type human full length p38-gamma (M1 to L367 residues) expressed in mammalian expression system assessed as residual binding level at 1 uM by Kinomescan method relative to control
Mitogen-activated protein kinase 12 (Homo sapiens), sequence (P53778 whole entry, the tested form may be a part): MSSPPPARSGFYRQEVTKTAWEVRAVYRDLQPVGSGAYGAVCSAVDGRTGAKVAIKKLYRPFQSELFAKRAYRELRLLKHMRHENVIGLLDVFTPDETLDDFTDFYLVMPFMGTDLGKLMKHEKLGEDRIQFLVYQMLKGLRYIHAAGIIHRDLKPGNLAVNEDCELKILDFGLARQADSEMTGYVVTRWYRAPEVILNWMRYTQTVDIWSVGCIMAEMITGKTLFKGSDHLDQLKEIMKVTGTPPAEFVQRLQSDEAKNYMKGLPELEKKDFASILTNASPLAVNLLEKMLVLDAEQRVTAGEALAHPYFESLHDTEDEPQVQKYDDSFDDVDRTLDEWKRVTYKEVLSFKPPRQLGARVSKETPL
How it was run: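 KinomeScan, an active site-directed competition binding panel of 468 kinases. The test compound was at 1 μM. The readout is remaining kinase binding as a percentage of the DMSO control. Scores above 35% were treated as weak binding and not listed.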

[12] = biological target: Serine/threonine-protein kinase ULK3 (Homo sapiens) (UniProt Q6PHR2); assay: Binding affinity to wild-type human partial length ULK3 (M1 to Q290 residues) expressed in mammalian expression system assessed as residual binding level at 1 uM by Kinomescan method relative to control
[13] = system: Phosphatidylinositol 4,5-bisphosphate 3-kinase catalytic subunit alpha isoform (Homo sapiens), P42336 [C420R]; assay: Binding affinity to human partial length PIK3CA C420R mutant (R108 to N1068 residues) expressed in mammalian expression system assessed as residual binding level at 1 uM by Kinomescan method relative to control; how it was run: as §1
[14] = biological target: Phosphatidylinositol 4-phosphate 3-kinase C2 domain-containing subunit beta (Homo sapiens) (UniProt O00750); assay: Binding affinity to wild-type human partial length PIK3C2B (M1 to L1634 residues) expressed in mammalian expression system assessed as residual binding level at 1 uM by Kinomescan method relative to control
Phosphatidylinositol 4-phosphate 3-kinase C2 domain-containing subunit beta (Homo sapiens), sequence (O00750 whole entry, the tested form may be a part): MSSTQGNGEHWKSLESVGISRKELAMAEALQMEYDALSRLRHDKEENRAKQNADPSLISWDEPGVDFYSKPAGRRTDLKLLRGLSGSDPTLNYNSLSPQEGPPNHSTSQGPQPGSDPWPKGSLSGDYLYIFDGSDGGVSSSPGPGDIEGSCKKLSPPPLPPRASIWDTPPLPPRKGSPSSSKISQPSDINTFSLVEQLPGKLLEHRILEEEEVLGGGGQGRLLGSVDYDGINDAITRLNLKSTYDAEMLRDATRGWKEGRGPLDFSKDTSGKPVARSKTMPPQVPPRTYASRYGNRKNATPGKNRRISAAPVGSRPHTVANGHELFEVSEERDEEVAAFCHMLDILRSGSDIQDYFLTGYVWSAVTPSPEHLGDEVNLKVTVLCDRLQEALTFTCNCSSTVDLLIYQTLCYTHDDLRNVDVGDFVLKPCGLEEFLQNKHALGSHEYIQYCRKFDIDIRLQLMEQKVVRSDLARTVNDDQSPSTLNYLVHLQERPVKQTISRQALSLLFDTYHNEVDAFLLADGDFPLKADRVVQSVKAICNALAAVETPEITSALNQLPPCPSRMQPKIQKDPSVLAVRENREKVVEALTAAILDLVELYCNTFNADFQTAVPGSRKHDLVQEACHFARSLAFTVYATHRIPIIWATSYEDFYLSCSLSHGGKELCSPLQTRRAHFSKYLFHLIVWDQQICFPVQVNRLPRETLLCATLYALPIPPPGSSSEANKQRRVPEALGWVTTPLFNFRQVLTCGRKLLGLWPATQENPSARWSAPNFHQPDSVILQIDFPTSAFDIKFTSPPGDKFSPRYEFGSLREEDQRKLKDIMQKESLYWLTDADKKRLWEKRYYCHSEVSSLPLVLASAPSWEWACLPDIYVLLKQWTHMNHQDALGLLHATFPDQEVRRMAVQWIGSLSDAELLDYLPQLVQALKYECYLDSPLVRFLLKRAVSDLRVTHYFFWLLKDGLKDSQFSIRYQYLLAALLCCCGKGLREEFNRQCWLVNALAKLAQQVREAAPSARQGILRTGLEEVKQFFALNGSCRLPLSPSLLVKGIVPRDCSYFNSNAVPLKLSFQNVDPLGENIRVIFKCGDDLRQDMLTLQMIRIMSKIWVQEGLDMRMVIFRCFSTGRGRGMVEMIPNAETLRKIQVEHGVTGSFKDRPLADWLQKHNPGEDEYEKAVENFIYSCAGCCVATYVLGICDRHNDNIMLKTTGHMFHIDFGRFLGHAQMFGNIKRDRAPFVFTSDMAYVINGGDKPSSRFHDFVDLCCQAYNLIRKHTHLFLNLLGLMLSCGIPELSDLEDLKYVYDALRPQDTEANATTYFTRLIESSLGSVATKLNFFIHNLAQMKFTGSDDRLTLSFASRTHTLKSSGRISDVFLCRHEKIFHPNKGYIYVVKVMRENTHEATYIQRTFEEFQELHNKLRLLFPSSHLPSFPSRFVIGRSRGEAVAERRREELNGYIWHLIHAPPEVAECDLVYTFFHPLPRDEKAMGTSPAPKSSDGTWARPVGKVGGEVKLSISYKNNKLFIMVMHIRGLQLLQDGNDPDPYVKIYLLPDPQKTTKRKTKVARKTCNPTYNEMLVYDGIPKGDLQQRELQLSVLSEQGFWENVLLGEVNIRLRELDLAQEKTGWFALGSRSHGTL

[15] = biological target: MAP/microtubule affinity-regulating kinase 4 (Homo sapiens) (UniProt Q96L34); assay: Binding affinity to wild-type human partial length MARK4 (K29 to G340 residues) expressed in bacterial expression system assessed as residual binding level at 1 uM by Kinomescan method relative to control
MAP/microtubule affinity-regulating kinase 4 (Homo sapiens), sequence (Q96L34 whole entry, the tested form may be a part): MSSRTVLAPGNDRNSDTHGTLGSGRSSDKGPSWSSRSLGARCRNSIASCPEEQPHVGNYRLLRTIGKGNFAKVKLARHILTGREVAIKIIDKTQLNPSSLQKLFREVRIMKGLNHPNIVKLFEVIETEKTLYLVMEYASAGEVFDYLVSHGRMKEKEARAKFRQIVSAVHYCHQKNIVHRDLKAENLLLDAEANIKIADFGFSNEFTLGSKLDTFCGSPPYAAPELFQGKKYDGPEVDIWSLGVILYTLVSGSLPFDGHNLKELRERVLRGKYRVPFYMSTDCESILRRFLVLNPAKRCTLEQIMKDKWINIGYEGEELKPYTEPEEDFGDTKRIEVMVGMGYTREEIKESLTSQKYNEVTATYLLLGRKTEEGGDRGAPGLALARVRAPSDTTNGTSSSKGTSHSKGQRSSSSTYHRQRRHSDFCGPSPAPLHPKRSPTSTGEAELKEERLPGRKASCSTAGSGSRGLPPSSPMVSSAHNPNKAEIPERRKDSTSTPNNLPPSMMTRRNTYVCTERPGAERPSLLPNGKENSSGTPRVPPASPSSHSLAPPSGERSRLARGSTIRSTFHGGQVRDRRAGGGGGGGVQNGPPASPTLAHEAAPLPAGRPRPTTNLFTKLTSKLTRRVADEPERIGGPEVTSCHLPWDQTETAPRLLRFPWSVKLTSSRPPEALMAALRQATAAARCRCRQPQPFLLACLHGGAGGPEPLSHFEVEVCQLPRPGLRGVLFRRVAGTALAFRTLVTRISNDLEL

[16] = biological target: Cyclin-dependent kinase-like 3 (Homo sapiens) (UniProt Q8IVW4); assay: Binding affinity to wild-type human partial length CDKL3 (M1 to D327 residues) expressed in bacterial expression system assessed as residual binding level at 1 uM by Kinomescan method relative to control
Cyclin-dependent kinase-like 3 (Homo sapiens), sequence (Q8IVW4 whole entry, looked up, the tested form may be a part): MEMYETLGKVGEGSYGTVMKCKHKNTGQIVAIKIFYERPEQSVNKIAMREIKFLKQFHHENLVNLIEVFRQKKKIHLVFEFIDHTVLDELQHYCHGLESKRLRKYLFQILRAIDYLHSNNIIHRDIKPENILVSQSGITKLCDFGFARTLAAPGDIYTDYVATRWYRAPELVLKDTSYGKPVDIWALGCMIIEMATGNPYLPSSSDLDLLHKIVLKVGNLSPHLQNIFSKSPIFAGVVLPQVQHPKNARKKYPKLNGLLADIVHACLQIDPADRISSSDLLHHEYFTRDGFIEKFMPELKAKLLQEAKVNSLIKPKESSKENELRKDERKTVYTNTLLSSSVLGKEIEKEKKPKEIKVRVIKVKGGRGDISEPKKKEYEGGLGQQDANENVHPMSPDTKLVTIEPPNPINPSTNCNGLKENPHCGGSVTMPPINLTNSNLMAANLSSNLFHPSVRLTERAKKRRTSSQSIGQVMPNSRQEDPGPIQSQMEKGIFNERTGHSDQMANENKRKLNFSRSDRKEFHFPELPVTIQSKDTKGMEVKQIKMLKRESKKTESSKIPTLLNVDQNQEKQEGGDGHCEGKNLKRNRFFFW

[17] = biological target: Receptor tyrosine-protein kinase erbB-2 (Homo sapiens) (UniProt P04626); assay: Binding affinity to wild-type human partial length ERBB2 (K646 to V1225 residues) expressed in mammalian expression system assessed as residual binding level at 1 uM by Kinomescan method relative to control; how it was run: as §2
[18] = biological target: Beta-adrenergic receptor kinase 1 (Homo sapiens) (UniProt P25098); assay: Binding affinity to wild-type human full length GRK2 (M1 to L689 residues) expressed in mammalian expression system assessed as residual binding level at 1 uM by Kinomescan method relative to control
Beta-adrenergic receptor kinase 1 (Homo sapiens), sequence (P25098 whole entry, the tested form may be a part): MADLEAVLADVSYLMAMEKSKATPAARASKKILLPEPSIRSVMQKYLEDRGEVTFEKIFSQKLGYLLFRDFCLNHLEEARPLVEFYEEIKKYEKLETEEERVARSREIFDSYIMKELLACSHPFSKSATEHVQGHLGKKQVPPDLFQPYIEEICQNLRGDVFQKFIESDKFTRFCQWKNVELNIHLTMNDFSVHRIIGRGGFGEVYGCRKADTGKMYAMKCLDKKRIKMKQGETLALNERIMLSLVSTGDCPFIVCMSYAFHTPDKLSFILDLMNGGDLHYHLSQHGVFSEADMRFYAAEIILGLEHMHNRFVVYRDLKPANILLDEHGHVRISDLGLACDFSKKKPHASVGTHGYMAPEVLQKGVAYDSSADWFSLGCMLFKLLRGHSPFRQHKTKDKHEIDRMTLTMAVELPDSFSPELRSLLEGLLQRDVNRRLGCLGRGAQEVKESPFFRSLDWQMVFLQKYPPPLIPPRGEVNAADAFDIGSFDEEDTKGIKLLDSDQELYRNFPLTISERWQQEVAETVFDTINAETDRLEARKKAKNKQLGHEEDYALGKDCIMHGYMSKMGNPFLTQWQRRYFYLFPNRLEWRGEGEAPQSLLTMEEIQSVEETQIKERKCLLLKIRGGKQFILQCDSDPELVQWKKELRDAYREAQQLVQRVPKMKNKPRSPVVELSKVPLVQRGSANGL
How it was run: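 Active-site-directed KinomeScan competition binding panel covering 468 kinases, compound tested at 1 μM. Each readout is the kinase signal remaining with compound, expressed as a percentage of the DMSO control. […]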

[19] = system: Receptor-type tyrosine-protein kinase FLT3 (Homo sapiens), P36888 [UNDEFINED MUTATION]; assay: Binding affinity to human partial length FLT3 ITD/F691L double mutant expressed in bacterial expression system assessed as residual binding level at 1 uM by Kinomescan method relative to control; how it was run: as §1
Receptor-type tyrosine-protein kinase FLT3 (Homo sapiens), P36888 [UNDEFINED MUTATION], sequence (P36888 whole entry, looked up, stated change not applied): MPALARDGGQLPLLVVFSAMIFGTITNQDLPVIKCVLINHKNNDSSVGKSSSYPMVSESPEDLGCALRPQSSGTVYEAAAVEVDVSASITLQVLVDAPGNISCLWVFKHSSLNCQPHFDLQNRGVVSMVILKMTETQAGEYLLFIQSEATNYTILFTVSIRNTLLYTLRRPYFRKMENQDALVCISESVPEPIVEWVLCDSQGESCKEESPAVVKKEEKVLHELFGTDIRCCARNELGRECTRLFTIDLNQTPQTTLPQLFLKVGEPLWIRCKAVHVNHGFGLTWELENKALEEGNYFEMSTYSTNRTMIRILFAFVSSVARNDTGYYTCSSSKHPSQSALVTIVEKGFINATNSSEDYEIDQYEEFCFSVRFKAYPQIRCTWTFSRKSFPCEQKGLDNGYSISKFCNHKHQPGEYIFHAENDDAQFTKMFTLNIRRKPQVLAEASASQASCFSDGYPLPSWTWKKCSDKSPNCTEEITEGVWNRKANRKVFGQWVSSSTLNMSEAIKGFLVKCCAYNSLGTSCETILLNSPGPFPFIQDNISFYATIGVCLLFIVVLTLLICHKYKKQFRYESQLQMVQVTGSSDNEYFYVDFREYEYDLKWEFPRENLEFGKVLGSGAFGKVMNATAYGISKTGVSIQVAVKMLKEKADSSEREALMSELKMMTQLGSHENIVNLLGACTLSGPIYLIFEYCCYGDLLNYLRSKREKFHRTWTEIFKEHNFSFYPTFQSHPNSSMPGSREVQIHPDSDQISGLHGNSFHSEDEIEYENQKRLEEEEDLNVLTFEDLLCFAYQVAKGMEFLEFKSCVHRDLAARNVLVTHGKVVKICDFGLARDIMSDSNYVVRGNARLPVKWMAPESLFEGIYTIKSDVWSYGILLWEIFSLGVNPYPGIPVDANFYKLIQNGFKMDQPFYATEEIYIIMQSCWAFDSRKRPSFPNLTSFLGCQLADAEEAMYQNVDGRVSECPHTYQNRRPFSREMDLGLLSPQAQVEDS

**Q.** What does the source list for `C=CC(=O)Nc1ccccc1Nc1nc(Nc2ccc(N3CCN(C)CC3)cc2)ncc1C(=O)Nc1c(C)cccc1Cl`?
**A.** Activity [1]: 100%; Activity [2]: 100%; Activity [3]: 100%; Activity [4]: 100%; Activity [5]: 100%; Activity [6]: 60%; Activity [7]: 100%; IC50 (MDA-MB-231): 300 nM; Activity [8]: 86%; Activity [9]: 26%; Activity [10]: 62%; Activity [11]: 97%; Activity [12]: 100%; Activity [13]: 100%; Activity [14]: 100%; Activity [15]: 95%; Activity [16]: 100%; Activity [17]: 63%; Activity [18]: 85%; Activity [19]: 85%
